# Assay results collected from several papers.
# Each line is one published result; the experiments were not run side by side.
# CYP3A7: Cytochrome P450 3A7 (CYP3A7, Homo sapiens, UniProt P24462)
SMILES,tested on,assay,system,setting,measurement,result
Cc1ncc2n1-c1ccc(Cl)cc1C(c1ccccc1F)=NC2,,metabolic stability,"CD-1 mouse, hepatocytes","1 µM, 4 h",compound remaining,0.3%
COC(=O)N[C@H](C(=O)NN(CC[C@@]1(Cc2ccccc2)C(=O)N([C@H]2c3ccccc3C[C@H]2O)C[C@@H]1O)Cc1ccc(Br)cc1)C(C)(C)C,MT4,"cell growth or viability, XTT",,5 days,CC50,> 50 µM
O=C(O)C(F)(F)C(F)(F)C(F)(F)C(F)(F)C(F)(F)C(F)(F)C(F)(F)F,CYP3A7,"enzyme activity, inhibitor",,"100 µM, pH 7.4",inhibition,35.8%
C=C(C)[C@@]1(O)[C@H](OC(=O)/C=C/C=C/C=C/CCC)[C@@H]2[C@@H]3O[C@]3(CO)[C@@H](O)[C@]3(O)C(=O)C(C)=C[C@H]3[C@@]2(O)[C@H](C)[C@H]1OC(=O)/C=C/c1ccc(O)c(OC)c1,MT4,"cell growth or viability, ATP luminescence",,96 h,IC50,> 0.034 µM
CCCCCC/C=C/CC(=O)O[C@@]12[C@H](OC(=O)c3ccccc3)[C@@H](C)[C@@]3(O)[C@@H](C=C(CO)C[C@]4(O)C(=O)C(C)=C[C@@H]34)[C@@H]1C2(C)C,MT4,"cell growth or viability, ATP luminescence",,,CC50,> 7 µM
C=C(C)[C@@]12O[C@@]3(/C=C/C=C/CCCCC)O[C@@H]1[C@@H]1[C@@H]4O[C@]4(CO)[C@@H](O)[C@]4(O)C(=O)C(C)=C[C@H]4[C@@]1(O3)[C@H](C)[C@H]2OC(=O)c1ccccc1,MT4,"cell growth or viability, ATP luminescence",,96 h,IC50,> 0.034 µM
COC(=O)N[C@H](C(=O)NN(CC[C@@]1(Cc2ccccc2)C(=O)N([C@H]2c3ccccc3C[C@H]2O)C[C@@H]1O)Cc1ccc(-c2ccncc2)cc1)C(C)(C)C,MT4,"cell growth or viability, XTT",,5 days,CC50,> 50 µM
C=C(C)[C@@]12O[C@@]3(/C=C/C=C/C=C/CCC)O[C@@H]1[C@@H]1[C@@H]4O[C@]4(CO)[C@@H](O)[C@]4(O)C(=O)C(C)=C[C@H]4[C@@]1(O3)[C@H](C)[C@H]2OC(=O)/C=C/c1ccc(O)c(OC)c1,MT4,"cell growth or viability, ATP luminescence",,96 h,IC50,> 0.034 µM
N=c1c2c(-c3ccccc3)c(-c3ccccc3)n(Cc3ccccc3)c2ncn1[C@H]1CC[C@H](O)CC1,,metabolic stability,"Sprague-Dawley rat, hepatocytes","1 µM, 4 h",compound remaining,44%
C=C(C)[C@@]12O[C@@]3(/C=C/C=C/CCCCC)O[C@@H]1[C@@H]1[C@@H]4O[C@]4(CO)[C@@H](O)[C@]4(O)C(=O)C(C)=C[C@H]4[C@@]1(O3)[C@H](C)[C@H]2OC(=O)/C=C/c1ccc(O)c(OC)c1,MT4,"cell growth or viability, ATP luminescence",,96 h,IC50,> 0.034 µM
CC[C@H](C)[C@H]1C(=O)N2CCC[C@H]2C(=O)O[C@H](C(C)(C)C)C[C@@H](C)C[C@H](O)[C@H](C)C2=N[C@H](CCC(=O)N[C@@H](Cc3ccc(OC)cc3)C(=O)N(C)[C@@H](C)C(=O)N1C)CS2,,metabolic stability,"female CD-1 mouse, liver microsomes","1 µM, 0 h, pH 7.4",compound remaining,100%
C#Cc1ccc2c(c1)C(c1ccccc1F)=N[C@@H](C)c1c(C(=O)OCC(F)(F)F)ncn1-2,,metabolic stability,"mouse, liver microsomes",20 min,compound remaining,< 5%
O=S(=O)(O)C(F)(F)C(F)(F)C(F)(F)C(F)(F)C(F)(F)C(F)(F)C(F)(F)C(F)(F)F,CYP3A7,"enzyme activity, inhibitor, fluorescence",,,IC50,20.4 µM
CC[C@H](C)[C@H]1C(=O)N2CCC[C@H]2C(=O)O[C@H](C(C)(C)C)C[C@@H](C)C[C@H](O)C(C)(C)C2=N[C@@H](CCC(=O)N[C@@H](Cc3ccc(OC)cc3)C(=O)N(C)[C@@H](C)C(=O)N1C)CS2,,metabolic stability,"female CD-1 mouse, liver microsomes","1 µM, 0 h, pH 7.4",compound remaining,100%
C=C(C)[C@@]12O[C@@]3(/C=C/C=C/C=C/CCC)O[C@@H]1[C@@H]1[C@@H]4O[C@]4(CO)[C@@H](O)[C@]4(O)C(=O)C(C)=C[C@H]4[C@@]1(O3)[C@H](C)[C@H]2OC(=O)/C=C/c1ccccc1,MT4,"cell growth or viability, ATP luminescence",,96 h,IC50,> 0.034 µM
O=S(=O)(O)C(F)(F)C(F)(F)C(F)(F)C(F)(F)C(F)(F)C(F)(F)F,CYP3A7,"enzyme activity, inhibitor",,"100 µM, pH 7.4",inhibition,48.8%
CCCC/C=C/C=C/CC(=O)O[C@@]12[C@H](OC(=O)c3ccccc3)[C@@H](C)[C@@]3(O)[C@@H](C=C(CO)C[C@]4(O)C(=O)C(C)=C[C@@H]34)[C@@H]1C2(C)C,MT4,"cell growth or viability, ATP luminescence",,,CC50,> 7 µM
Cc1ncc2n1-c1ccc(Cl)cc1C(c1ccccc1F)=NC2,,metabolic stability,"male rat, liver microsomes","1 µM, 30 min",compound remaining,< 7%
C=C(C)[C@@]12O[C@@]3(/C=C/C=C/CCCCC)O[C@@H]1[C@@H]1[C@@H]4O[C@]4(CO)[C@@H](O)[C@]4(O)C(=O)C(C)=C[C@H]4[C@@]1(O3)[C@H](C)[C@H]2OC(=O)/C=C/c1ccccc1,MT4,"cell growth or viability, ATP luminescence",,96 h,IC50,> 0.034 µM
CCCCCC/C=C/CC(=O)O[C@@]12[C@H](OC(=O)c3ccccc3)[C@@H](C)[C@]3(O)[C@@H]4C=C(C)C(=O)[C@@]4(O)[C@H](O)C(CO)=C[C@H]3[C@@H]1C2(C)C,MT4,"cell growth or viability, ATP luminescence",,,CC50,> 7 µM
